Measured values reported in ChEMBL document CHEMBL1156575, “Toward an optimal blood-brain barrier shuttle by synthesis and evaluation of peptide libraries” (J Med Chem, 2008).
Where a SMILES comes first, the peptide text is derived from it. [ ]: non-standard residue; d: D form. Tpi = O=C(O)[C@@H]1Cc2c([nH]c3ccccc23)CN1; NMeW = CN[C@@H](Cc1c[nH]c2ccccc12)C(=O)O; 2Nal = N[C@@H](Cc1ccc2ccccc2c1)C(=O)O; Dopa = N[C@@H](Cc1ccc(O)c(O)c1)C(=O)O; NMehPhe = CN[C@@H](CCc1ccccc1)C(=O)O; NMeF = CN[C@@H](Cc1ccccc1)C(=O)O; NMePhg = CN[C@H](C(=O)O)c1ccccc1; 3Pal = N[C@@H](Cc1cccnc1)C(=O)O; Tic = O=C(O)[C@@H]1Cc2ccccc2CN1; Phg = N[C@H](C(=O)O)c1ccccc1

Key:
[1] = Membrane permeability by PAMPA
[2] = Membrane permeability assessed as passive transport after 4 hrs by PAMPA
[3] = tested on: HeLa; assay: Cytotoxicity against human HeLa cells at 25 to 100 uM after 24 hrs by MTT assay; format: functional, cell-based
In short: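 HeLa cells seeded at 7000 cells/well and grown 24 h, then given peptide in medium (solutions centrifuged first, as not fully soluble) at 25, 50 and 100 µM for 24 h at 37 °C. MTT added at 22 h (0.5 mg/mL final) for 2 h. Formazan dissolved in 2-propanol, A570 read after 45 min. Viability is % of untreated cells; mean ± SD.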

[4] = Stability in human serum after 12 hrs
[5] = Membrane permeability assessed as passive transport after 4 hrs by PAMPA in presence of 20% 1-propanol; format: ADME
In short: (§1)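 PAMPA-BBB model, 200 µM compound in pION buffer pH 7.4 with 20% 1-propanol in the donor well. Filter coated with phospholipid mix (20 mg/mL in dodecane); acceptor holds buffer plus 1-propanol. Incubated 4 h at room temperature, saturated humidity, orbital shaking 100 rpm. Donor and acceptor quantified by RP-HPLC. % transport at 4 h and Pe (eq 1) calculated; mean ± SD.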

[6] = Membrane permeability by PAMPA in presence of 20% 1-propanol; format: ADME; settings: read-out: permeability; in short: as §1

Compound	Papp ([1]; permeability)	permeability [2]	also measured
CC(=O)N(C)[C@H](C(=O)N(C)[C@@H](Cc1ccccc1)C(=O)N(C)[C@@H](Cc1ccccc1)C(=O)N(C)[C@@H](Cc1ccccc1)C(N)=O)c1ccccc1 (Ac-[NMePhg][NMeF][NMeF][NMeF]-NH2)	0.7 ×10⁻⁶ cm/s	1.5%	–
CN(C(=O)[C@@H](N)Cc1ccc(O)c(O)c1)[C@@H](Cc1ccccc1)C(=O)N(C)[C@@H](Cc1ccccc1)C(=O)N(C)[C@@H](Cc1ccccc1)C(=O)N(C)[C@@H](Cc1ccccc1)C(N)=O (H-[Dopa][NMeF][NMeF][NMeF][NMeF]-NH2)	–	2.4%	Papp [1]: 1.1 ×10⁻⁶ cm/s
CN(C(=O)[C@H](Cc1ccc2ccccc2c1)NC(=O)[C@@H](N)Cc1ccc(O)c(O)c1)[C@@H](Cc1ccccc1)C(=O)N(C)[C@@H](Cc1ccccc1)C(=O)N(C)[C@@H](Cc1ccccc1)C(N)=O (H-[Dopa][2Nal][NMeF][NMeF][NMeF]-NH2)	–	0.7%	Papp [1]: 0.3 ×10⁻⁶ cm/s
CC(=O)N[C@@H](Cc1ccc2ccccc2c1)C(=O)N(C)[C@@H](Cc1ccccc1)C(=O)N(C)[C@@H](Cc1ccccc1)C(=O)N(C)[C@@H](Cc1ccccc1)C(N)=O (Ac-[2Nal][NMeF][NMeF][NMeF]-NH2)	–	–	Activity [3]: Not toxic
CC(=O)N(C)[C@@H](Cc1ccccc1)C(=O)N(C)[C@@H](Cc1ccccc1)C(=O)N(C)[C@@H](Cc1ccccc1)C(=O)N(C)[C@@H](Cc1ccccc1)C(N)=O (stereo in doubt; form 2)	–	–	remaining at 12 h [4]: 91%; Activity [3]: Not toxic
CC(=O)N1Cc2[nH]c3ccccc3c2C[C@H]1C(=O)N(C)[C@@H](Cc1ccccc1)C(=O)N(C)[C@@H](Cc1ccccc1)C(=O)N(C)[C@@H](Cc1ccccc1)C(N)=O (Ac-[Tpi][NMeF][NMeF][NMeF]-NH2)	1.5 ×10⁻⁶ cm/s	3.2%	–
CC(=O)N(C)[C@@H](CCc1ccccc1)C(=O)N(C)[C@@H](Cc1ccccc1)C(=O)N(C)[C@@H](Cc1ccccc1)C(=O)N(C)[C@@H](Cc1ccccc1)C(N)=O (Ac-[NMehPhe][NMeF][NMeF][NMeF]-NH2)	1.8 ×10⁻⁶ cm/s	3.7%	–
Cn1c(=O)c2c(ncn2C)n(C)c1=O [CAFFEINE]	1.8 ×10⁻⁶ cm/s	3.6%	permeability [5]: 3.6%; Papp [6]: 1.8 ×10⁻⁶ cm/s
CC(=O)N(C)[C@@H](Cc1ccccc1)C(=O)N(C)[C@@H](Cc1ccccc1)C(=O)N(C)[C@@H](Cc1ccccc1)C(=O)N(C)[C@@H](Cc1ccccc1)C(=O)O (Ac-[NMeF][NMeF][NMeF][NMeF]-OH)	0.9 ×10⁻⁶ cm/s	1.9%	–
NCCc1ccc(O)c(O)c1 [DOPAMINE]	–	0%	permeability [5]: 0%
CC(=O)N1Cc2ccccc2C[C@H]1C(=O)N(C)[C@@H](Cc1ccccc1)C(=O)N(C)[C@@H](Cc1ccccc1)C(=O)N(C)[C@@H](Cc1ccccc1)C(N)=O (Ac-[Tic][NMeF][NMeF][NMeF]-NH2)	2 ×10⁻⁶ cm/s	4.3%	–
N[C@@H](Cc1ccc(O)c(O)c1)C(=O)O [LEVODOPA]	–	0%	permeability [5]: 0%

Continued, in another order:

Papp ([1]; permeability)	permeability [2]	Compound	also measured
2.2 ×10⁻⁶ cm/s	4.6%	CN(C(=O)[C@@H]1Cc2ccccc2CN1)[C@@H](Cc1ccccc1)C(=O)N(C)[C@@H](Cc1ccccc1)C(=O)N(C)[C@@H](Cc1ccccc1)C(N)=O (H-[Tic][NMeF][NMeF][NMeF]-NH2)	–
–	0%	CC(=O)N[C@H](C(=O)N(C)[C@@H](Cc1ccccc1)C(=O)N(C)[C@@H](Cc1ccccc1)C(=O)N(C)[C@@H](Cc1ccccc1)C(N)=O)c1ccccc1 (Ac-[Phg][NMeF][NMeF][NMeF]-NH2)	–
8 ×10⁻⁶ cm/s	16.8%	NC(=O)N1c2ccccc2C=Cc2ccccc21 [CARBAMAZEPINE]	permeability [5]: 20.6%; Papp [6]: 12.8 ×10⁻⁶ cm/s
0.6 ×10⁻⁶ cm/s	1.3%	CN(C(=O)[C@@H]1Cc2c([nH]c3ccccc23)CN1)[C@@H](Cc1ccccc1)C(=O)N(C)[C@@H](Cc1ccccc1)C(=O)N(C)[C@@H](Cc1ccccc1)C(N)=O (H-[Tpi][NMeF][NMeF][NMeF]-NH2)	–
6.9 ×10⁻⁶ cm/s	13.5%	CC(C)NCC(O)COc1cccc2ccccc12 (centres undefined) [PROPRANOLOL]	permeability [5]: 14.9%; Papp [6]: 8.4 ×10⁻⁶ cm/s
1.8 ×10⁻⁶ cm/s	3.9%	CC(=O)N[C@@H](Cc1c[nH]c2ccccc12)C(=O)N(C)[C@@H](Cc1ccccc1)C(=O)N(C)[C@@H](Cc1ccccc1)C(=O)N(C)[C@@H](Cc1ccccc1)C(N)=O (Ac-W[NMeF][NMeF][NMeF]-NH2)	–
1.2 ×10⁻⁶ cm/s	2.5%	CC(=O)N[C@@H](Cc1cccnc1)C(=O)N(C)[C@@H](Cc1ccccc1)C(=O)N(C)[C@@H](Cc1ccccc1)C(=O)N(C)[C@@H](Cc1ccccc1)C(N)=O (Ac-[3Pal][NMeF][NMeF][NMeF]-NH2)	–
1.4 ×10⁻⁶ cm/s	2.9%	CC(=O)N(C)[C@@H](Cc1c[nH]c2ccccc12)C(=O)N(C)[C@@H](Cc1ccccc1)C(=O)N(C)[C@@H](Cc1ccccc1)C(=O)N(C)[C@@H](Cc1ccccc1)C(N)=O (Ac-[NMeW][NMeF][NMeF][NMeF]-NH2)	–
